# The source made the active and inactive calls. The rule behind the calls is not given here.
# Columns and labels:
# [1] = molecular target: T1, Choline O-acetyltransferase (Rattus norvegicus) (UniProt P32738); assay: Induction of ChAT activity in rat forebrain cells at 0.1 ug/mL relative to control; assay type: cell-based
# T1 sequence (whole entry): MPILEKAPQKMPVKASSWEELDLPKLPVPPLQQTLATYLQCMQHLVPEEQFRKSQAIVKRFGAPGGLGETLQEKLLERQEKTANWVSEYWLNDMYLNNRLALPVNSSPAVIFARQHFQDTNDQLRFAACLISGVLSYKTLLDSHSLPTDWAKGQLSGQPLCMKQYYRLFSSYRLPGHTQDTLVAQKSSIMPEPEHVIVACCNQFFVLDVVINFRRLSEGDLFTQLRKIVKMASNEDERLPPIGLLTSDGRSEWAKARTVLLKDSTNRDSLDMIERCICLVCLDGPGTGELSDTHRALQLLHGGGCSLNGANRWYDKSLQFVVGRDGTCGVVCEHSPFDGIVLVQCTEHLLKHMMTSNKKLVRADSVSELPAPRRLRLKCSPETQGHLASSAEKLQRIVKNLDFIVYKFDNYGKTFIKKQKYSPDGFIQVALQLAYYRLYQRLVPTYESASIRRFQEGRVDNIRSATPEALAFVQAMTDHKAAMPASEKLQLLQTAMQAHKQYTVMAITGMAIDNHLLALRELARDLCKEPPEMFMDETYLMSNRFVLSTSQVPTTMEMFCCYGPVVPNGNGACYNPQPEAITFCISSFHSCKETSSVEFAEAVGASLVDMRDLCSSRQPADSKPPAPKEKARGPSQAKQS
# In short: (§1)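 Basal forebrain from E17–19 rat embryos, papain-dissociated, plated at 1 × 10^6 cells/well in DMEM/F12 with 5% FBS and 5% horse serum. After 7 days of preculture, cells were exposed for 3 days. Lysate (1% Triton X-100, pH 6.8 Tris) was incubated with 25 µM [14C]acetyl-CoA and 8 mM choline with eserine for 1 h at 37 °C. Extracted [14C]ACh was counted. Results are % of control, n = 3.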
# [2] = molecular target: T1, Choline O-acetyltransferase (Rattus norvegicus); assay: Induction of ChAT activity in rat forebrain cells at 1 ug/mL relative to control; assay type: cell-based; in short: as §1
# [3] = molecular target: T1, Choline O-acetyltransferase (Rattus norvegicus); assay: Induction of ChAT activity in rat forebrain cultured cells at 0.01 ug/mL after 3 days relative to control; assay type: cell-based; in short: as §1
# [4] = molecular target: T1, Choline O-acetyltransferase (Rattus norvegicus); assay: Induction of ChAT activity in rat forebrain cultured cells at 1 ug/mL after 3 days relative to control; assay type: cell-based; in short: as §1
# [5] = Cytotoxicity against rat basal forebrain cells at 10 ug/mL
# [6] = molecular target: T1, Choline O-acetyltransferase (Rattus norvegicus); assay: Induction of ChAT activity in rat forebrain cultured cells at 0.1 ug/mL after 3 days relative to control; assay type: cell-based; in short: as §1
# Rattus norvegicus [7] = organism: Rattus norvegicus; assay: Induction of ChAT mRNA expression in rat forebrain cells at 0.1 ug/mL after 6 hrs by RT-PCR method; assay type: functional, cell-based
# In short: (§2)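 Cultured rat embryo basal forebrain cells were exposed for 6 h. ChAT mRNA was assessed by RT-PCR, and ethidium bromide-stained products were quantified by optical scanning as relative intensities.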
# Rattus norvegicus [8] = organism: Rattus norvegicus; assay: Induction of ChAT mRNA expression in rat forebrain cells at 1 ug/mL after 6 hrs by RT-PCR method; assay type: functional, cell-based; in short: as §2
# [9] = molecular target: T2, Choline O-acetyltransferase (Mus musculus) (UniProt Q03059); assay: Induction of ChAT activity in mouse SN49 cultured cells at 1 ug/mL after 3 days relative to control; assay type: cell-based
# T2 sequence (whole entry): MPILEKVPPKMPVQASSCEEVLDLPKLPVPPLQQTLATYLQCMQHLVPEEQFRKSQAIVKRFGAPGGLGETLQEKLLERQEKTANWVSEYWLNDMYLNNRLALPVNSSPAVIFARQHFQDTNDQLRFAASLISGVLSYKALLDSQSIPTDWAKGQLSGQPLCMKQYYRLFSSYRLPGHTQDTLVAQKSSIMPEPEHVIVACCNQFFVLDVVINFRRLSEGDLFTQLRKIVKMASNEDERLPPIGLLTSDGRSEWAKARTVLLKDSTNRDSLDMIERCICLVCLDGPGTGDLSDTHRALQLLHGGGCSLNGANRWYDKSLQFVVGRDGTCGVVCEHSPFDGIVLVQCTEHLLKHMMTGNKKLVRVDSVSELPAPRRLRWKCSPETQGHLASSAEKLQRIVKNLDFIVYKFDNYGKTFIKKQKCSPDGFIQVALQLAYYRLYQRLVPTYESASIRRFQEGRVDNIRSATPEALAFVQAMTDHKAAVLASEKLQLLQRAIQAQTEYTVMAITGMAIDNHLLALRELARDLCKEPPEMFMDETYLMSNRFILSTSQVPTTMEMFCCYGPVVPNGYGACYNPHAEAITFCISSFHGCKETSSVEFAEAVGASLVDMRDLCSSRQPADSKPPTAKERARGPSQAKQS
# In short: (§3)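 Mouse septal SN49 hybrid cells were grown in DMEM with 10% FBS and plated at 2 × 10^5 cells/well. After 24 h at 37 °C, compound was added for a further 48 h. ChAT was measured in Triton lysates as [14C]acetylcholine formed from 25 µM [14C]acetyl-CoA and 8 mM choline chloride (0.1 mM eserine, 37 °C, 1 h) by scintillation counting. Results are % of control, n = 3, with Dunnett test.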
# [10] = molecular target: T2, Choline O-acetyltransferase (Mus musculus); assay: Induction of ChAT activity in mouse SN49 cultured cells at 0.1 ug/mL after 3 days relative to control; assay type: cell-based; in short: as §3
# [11] = Cytotoxicity against rat forebrain cells at 10 ug/mL; assay type: cell-based
# [12] = molecular target: T2, Choline O-acetyltransferase (Mus musculus); assay: Induction of ChAT activity in mouse SN49 cultured cells at 0.01 ug/mL after 3 days relative to control; assay type: cell-based; in short: as §3
# [13] = molecular target: T1, Choline O-acetyltransferase (Rattus norvegicus); assay: Induction of ChAT activity in rat forebrain cultured cells at 10 ug/mL after 3 days relative to control; assay type: cell-based; in short: as §1
# [14] = molecular target: T2, Choline O-acetyltransferase (Mus musculus); assay: Induction of ChAT activity in mouse SN49 cultured cells at 10 ug/mL after 3 days relative to control; assay type: cell-based; in short: as §3
SMILES,Activity [1] [%],Activity [2] [%],further results
COC1(OC)CC[C@@H]2O[C@]2(CO)C[C@H]2O[C@@]23[C@H](C(C)(C)O)CC[C@@]3(C)CC1,109,104,–
C=C1CC[C@@H]2O[C@]2(COC(=O)c2ccccc2)C[C@H]2O[C@@]23[C@H](C(C)(C)O)CC[C@@]3(C)CC1,116,173,–
C=C1CC[C@@H]2O[C@]2(COC(C)=O)C[C@H]2O[C@@]23[C@H](C(C)(C)O)CC[C@@]3(C)CC1,89.2,210,–
C=C1CC[C@@H]2O[C@]2(COC(=O)CCCCC)C[C@H]2O[C@@]23[C@H](C(C)(C)O)CC[C@@]3(C)CC1,139,164,–
C=C1CC[C@@H]2O[C@]2(COC(=O)CCC)C[C@H]2O[C@@]23[C@H](C(C)(C)O)CC[C@@]3(C)CC1,118,179,–
C=C1CC[C@@H](Cl)[C@@](O)(COC(=O)c2ccc(Br)cc2)C[C@H]2O[C@@]23[C@H](C(C)(C)O)CC[C@@]3(C)CC1,96.7,95.3,–
C=C1CC[C@@H](OC)[C@@](O)(CO)C[C@H]2O[C@@]23[C@H](C(C)(C)O)CC[C@@]3(C)CC1,89.2,92.3,–
C=C1CC[C@@H]2O[C@]2(COC(=O)CCCCCCCCCCC)C[C@H]2O[C@@]23[C@H](C(C)(C)O)CC[C@@]3(C)CC1,108,143,–
C=C1CC[C@@H]2O[C@]2(COC(C)=O)C[C@H]2O[C@@]23[C@H](C(C)(C)O)CC[C@@]3(C)[C@H](OC(C)=O)C1,11.5,161,–
C=C1CC/C=C(/CO)C/C=C2\[C@H](C(C)(C)O)CC[C@@]2(C)CC1,109,122,–
C=C1CC[C@@H]2O[C@]2(CO)C[C@H]2O[C@@]23[C@H](C(C)(C)O)CC[C@@]3(C)CC1 [STOLONIDIOL],127,231,Activity [3]: 130%; Activity [4]: 139%; Activity [5]: Toxic; Activity [6]: 178%; Activity (Rattus norvegicus [7]): Active; Activity (Rattus norvegicus [8]): Active; Activity [9]: 145%; Activity [10]: 142%; Activity [11]: Toxic; Activity [12]: 146%; Activity [13]: 38.2%; Activity [14]: 92.7%
C=C1CC[C@@H]2O[C@]2(COC(=O)CCCCCCCCCCCCC)C[C@H]2O[C@@]23[C@H](C(C)(C)O)CC[C@@]3(C)CC1,97.6,174,–

# — ChEMBL document CHEMBL1154557, “Induction of choline acetyltransferase activity in cholinergic neurons by stolonidiol: structure-activity relationship” (J Nat Prod, 2000)
